Assay results from ChEMBL document CHEMBL1155539, “Discovery of 4-[1-[([1-[4-(trifluoromethyl)benzyl]-1H-indol-7-yl]carbonyl)amino]cyclopropyl]benzoic acid (MF-766), a highly potent and selective EP4 antagonist for treating inflammatory pain” (Bioorg Med Chem Lett, 2010).

Columns and labels:
Rattus norvegicus [1] = assay: Antiinflammatory activity in rat assessed as inhibition of complete Freund's adjuvant-induced paw swelling administered daily once 9 days after adjuvant challenge measured on day 18; format: functional; settings: read-out: ED50
Procedure, shortened: (§1)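 Rat adjuvant-induced arthritis model with daily dosing in mg/kg/day. Dose groups were 0, 0.001, 0.01, 0.1 and 1 mg/kg, plus a non-AIA control group. Primary and secondary paw swelling were scored as % inhibition relative to vehicle-treated arthritic rats, and ED50 was estimated from the dose–response.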

[2] = molecular target: T1, Prostaglandin D2 receptor (Homo sapiens, UniProt Q13258); assay: Displacement of [3H]PGD2 from human Prostanoid DP1 receptor expressed in HEK293-EBNA cells after 60 mins by scintillation counting; format: cell-based
T1 sequence (Q13258 whole entry): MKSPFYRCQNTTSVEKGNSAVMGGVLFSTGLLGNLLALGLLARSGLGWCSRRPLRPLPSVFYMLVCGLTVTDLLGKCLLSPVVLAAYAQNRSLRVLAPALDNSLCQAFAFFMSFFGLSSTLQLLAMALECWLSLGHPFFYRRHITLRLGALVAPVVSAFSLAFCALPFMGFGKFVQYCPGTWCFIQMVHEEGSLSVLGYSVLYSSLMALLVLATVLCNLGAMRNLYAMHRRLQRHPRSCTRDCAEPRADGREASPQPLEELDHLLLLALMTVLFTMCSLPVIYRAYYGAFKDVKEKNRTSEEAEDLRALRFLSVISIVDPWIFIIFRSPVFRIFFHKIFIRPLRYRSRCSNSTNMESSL

Hepatocyte = assay: Metabolic stability in rat hepatocytes; format: ADME, cell-based
[3] = molecular target: Prostaglandin E2 receptor EP4 subtype (Homo sapiens, UniProt P35408); assay: Antagonist activity at human prostanoid EP4 receptor expressed in HEK293 cells assessed as inhibition of PGE2-induced cAMP accumulation by scintillation proximity assay; format: functional, cell-based
Sequence of Prostaglandin E2 receptor EP4 subtype (P35408 whole entry): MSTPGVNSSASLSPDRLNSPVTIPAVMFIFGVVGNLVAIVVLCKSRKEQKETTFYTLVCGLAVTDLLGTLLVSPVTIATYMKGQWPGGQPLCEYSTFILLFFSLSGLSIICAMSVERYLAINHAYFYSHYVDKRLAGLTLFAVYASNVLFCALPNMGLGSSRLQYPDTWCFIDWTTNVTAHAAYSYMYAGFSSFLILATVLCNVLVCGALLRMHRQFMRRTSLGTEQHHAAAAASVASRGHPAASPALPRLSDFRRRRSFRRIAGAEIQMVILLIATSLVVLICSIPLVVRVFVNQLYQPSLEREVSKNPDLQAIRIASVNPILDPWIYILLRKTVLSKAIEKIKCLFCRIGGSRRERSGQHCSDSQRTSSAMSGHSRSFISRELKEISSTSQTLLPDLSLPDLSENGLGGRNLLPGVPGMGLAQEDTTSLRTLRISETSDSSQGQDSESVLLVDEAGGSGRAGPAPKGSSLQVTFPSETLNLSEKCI
Procedure, shortened: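 Read-out was inhibition of PGE2-induced cAMP accumulation at EP4. Values are means from at least two independent experiments.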

[4] = Drug level in complete Freund's adjuvant challenged rat administered daily once 9 days after adjuvant challenge measured on day 18 after 2 hrs post dose; format: ADME, organism-based; settings: in vivo, read-out: Drug uptake
Procedure, shortened: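 In a separate rat AIA experiment with daily dosing, plasma drug levels were measured 2 h and 24 h after the final dose.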

Canis familiaris [5] = assay: Bioavailability in Beagle dog at 1 mg/kg, iv and 4 mg/kg, po; settings: in vivo
[6] = Bioavailability in Sprague-Dawley rat at 5 mg/kg, iv and 20 mg/kg, po; format: ADME, organism-based; settings: in vivo
Procedure, shortened: (§2)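 Sprague-Dawley rats dosed iv at 5 mg/kg and po at 20 mg/kg. The iv group was n = 2 males given the free acid in 60% PEG 200 at 1 mL/kg. PK parameters were derived from plasma levels.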

[7] = Elimination half life in Sprague-Dawley rat at 5 mg/kg, iv and 20 mg/kg, po; format: ADME, organism-based; settings: in vivo, read-out: beta t1/2 (converted); procedure, shortened: as §2
Rattus norvegicus [8] = assay: Antiinflammatory activity in rat assessed as inhibition of complete Freund's adjuvant-induced secondary paw swelling administered daily once 9 days after adjuvant challenge measured on day 18; format: functional; procedure, shortened: as §1
Canis familiaris [9] = assay: AUC (0 to 24 hrs) in Beagle dog at 4 mg/kg, po; settings: in vivo
Rattus norvegicus [10] = assay: Antiinflammatory activity in rat assessed as inhibition of complete Freund's adjuvant-induced primary paw swelling at 0.001 to 1 mg/kg administered daily once 9 days after adjuvant challenge measured on day 18; format: functional; design: scale not given: the % may be the effect or the level left; settings: dose mg/kg 0.001-1; procedure, shortened: as §1
Rattus norvegicus [11] = assay: Antiinflammatory activity in rat assessed as inhibition of complete Freund's adjuvant-induced primary paw swelling administered daily once 9 days after adjuvant challenge measured on day 18; format: functional; procedure, shortened: as §1
Rattus norvegicus [12] = assay: Antiinflammatory activity in rat assessed as inhibition of complete Freund's adjuvant-induced secondary paw swelling at 0.001 to 1 mg/kg administered daily once 9 days after adjuvant challenge measured on day 18; format: functional; design: scale not given: the % may be the effect or the level left; settings: dose mg/kg 0.001-1; procedure, shortened: as §1
[13] = Plasma clearance in Sprague-Dawley rat at 5 mg/kg, iv and 20 mg/kg, po; format: ADME, organism-based; procedure, shortened: as §2
[14] = molecular target: Prostaglandin F2-alpha receptor (Homo sapiens, UniProt P43088); assay: Displacement of [3H]PGF2alpha from human prostanoid FP receptor expressed in HEK293-EBNA cells after 60 mins by scintillation counting; format: cell-based
Sequence of Prostaglandin F2-alpha receptor (P43088 whole entry): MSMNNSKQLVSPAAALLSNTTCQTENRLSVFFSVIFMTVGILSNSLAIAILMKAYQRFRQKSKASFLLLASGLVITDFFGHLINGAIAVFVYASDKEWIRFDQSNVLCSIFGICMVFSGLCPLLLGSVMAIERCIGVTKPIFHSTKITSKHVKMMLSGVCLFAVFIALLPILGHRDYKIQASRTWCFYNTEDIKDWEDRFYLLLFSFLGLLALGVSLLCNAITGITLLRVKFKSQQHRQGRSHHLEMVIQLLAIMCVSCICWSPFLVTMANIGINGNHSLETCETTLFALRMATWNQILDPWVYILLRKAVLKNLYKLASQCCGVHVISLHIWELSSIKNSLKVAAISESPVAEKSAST

Ki [2]: 1650 nM | Stability (Hepatocyte): Stable | IC50 [3]: 1.3 nM | concentration at 2 h [4]: 28 nM | F (Canis familiaris [5]): 74% | bioavailability [6]: 86% | half-life [7]: 4.6 h | AUC (Canis familiaris [9]): 15 µM·h | clearance [13]: 3.7 mL/min/kg | Ki [14]: 6400 nM
Structure (SMILES): O=C(O)c1ccc(C2(NC(=O)c3cccc4ccn(Cc5ccc(C(F)(F)F)cc5)c34)CC2)cc1
ED50 (Rattus norvegicus [1]): 0.004 mg/kg/day | ED100 (Rattus norvegicus [8]): 0.025 mg/kg/day | Activity (Rattus norvegicus [10]): 70% | ED100 (Rattus norvegicus [11]): 0.025 mg/kg/day | Activity (Rattus norvegicus [12]): 100%
